From ChEMBL document CHEMBL1157295, “Polyacylated oligosaccharides from medicinal Mexican morning glory species as antibacterials and inhibitors of multidrug resistance in Staphylococcus aureus” (2006)
Converted amounts (≈) assume the structure as drawn.

Columns and labels:
Format in all cases: functional
Staphylococcus aureus [1] = assay: Antimicrobial activity against Staphylococcus aureus ATCC 25923 by standard microdilution method
Method in brief: (§1)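 Broth microdilution per NCCLS guidelines, at least in duplicate, in cation-adjusted Mueller-Hinton broth (20 mg/L Ca2+, 10 mg/L Mg2+). Strains were grown first on nutrient agar. Inoculum of 5 × 10^5 cfu was set in 0.9% saline against a McFarland standard. Compounds were dissolved in DMSO and given as 2-fold serial dilutions, final 1–512 µg/mL, with at most 3.125% v/v DMSO. MIC is the lowest concentration showing no visible growth.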

Staphylococcus aureus [2] = assay: Antimicrobial activity against Staphylococcus aureus ATCC 6538
Staphylococcus aureus [3] = assay: Antimicrobial activity against epidemic methicillin-resistant Staphylococcus aureus 15 by standard microdilution method
Method in brief: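 Broth microdilution following NCCLS guidelines, at least in duplicate, against EMRSA-15 (mecA) precultured on nutrient agar. Medium was cation-adjusted Mueller-Hinton broth with 20 mg/L Ca2+ and 10 mg/L Mg2+. Inoculum was 5 × 10^5 cfu in 0.9% saline, set against a McFarland standard. Compounds were dissolved in DMSO (final ≤3.125% v/v) and tested at 1–512 µg/mL in 2-fold series. MIC was the lowest concentration with no visible growth.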

Staphylococcus aureus [4] = assay: Antimicrobial activity against TetK multidrug efflux pump possessing Staphylococcus aureus XU-212 by standard microdilution method; method in brief: as §1
[5] = system: Mycobacterium tuberculosis; assay: Antimicrobial activity against Mycobacterium tuberculosis

With `CCCCC[C@H]1CCCCCCCCCC(=O)O[C@H]2[C@H](O)[C@@H](CO)O[C@@H](O[C@H]3[C@H](O1)O[C@H](C)[C@@H](O)[C@@H]3O)[C@@H]2O[C@@H]1O[C@@H](C)[C@H](OC(=O)[C@@H](C)CC)[C@@H](O[C@@H]2O[C@@H](C)[C@H](O)[C@@H](O)[C@H]2O)[C@H]1OC(=O)[C@@H](C)CC` [TRICOLORIN E] the MIC (Staphylococcus aureus [1]) was 16 µg/mL (≈ 15.6 µM), the MIC (Staphylococcus aureus [2]) was 1 µg/mL (≈ 0.977 µM) and the MIC (Staphylococcus aureus [3]) was 8 µg/mL (≈ 7.82 µM). The MIC (Staphylococcus aureus [4]) was 8 µg/mL (≈ 7.82 µM) and the MIC [5] was 16 µg/mL (≈ 15.6 µM).
`CCCCC[C@H]1CCCCCCCCCC(=O)O[C@H]2[C@H](O)[C@@H](CO)O[C@@H](O[C@H]3[C@H](O1)O[C@H](C)[C@H](O)[C@@H]3O)[C@@H]2O[C@@H]1O[C@@H](C)[C@H](OC(=O)[C@@H](C)CC)[C@@H](O[C@@H]2O[C@@H](C)[C@H](O)[C@@H](O)[C@H]2O)[C@H]1OC(=O)[C@@H](C)CC` [TRICOLORIN A] was tested, and the MIC (Staphylococcus aureus [1]) was 16 µg/mL (≈ 15.6 µM), the MIC (Staphylococcus aureus [2]) was 1 µg/mL (≈ 0.977 µM) and the MIC (Staphylococcus aureus [3]) was 4 µg/mL (≈ 3.91 µM). It also gave an MIC (Staphylococcus aureus [4]) of 8 µg/mL (≈ 7.82 µM) and an MIC [5] of 16 µg/mL (≈ 15.6 µM).
`CCCCC[C@H]1CCCCCCCCCC(=O)OC[C@H]2O[C@@H](O[C@H]3[C@H](O1)O[C@H](C)[C@H](O)[C@@H]3O)[C@H](O[C@@H]1O[C@@H](C)[C@H](OC(=O)[C@@H](C)CC)[C@@H](O[C@@H]3O[C@@H](C)[C@H](O)[C@@H](O)[C@H]3O)[C@H]1OC(=O)[C@@H](C)CC)[C@@H](O)[C@@H]2O` [TRICOLORIN D] gave an MIC (Staphylococcus aureus [1]) of 16 µg/mL (≈ 15.6 µM), an MIC (Staphylococcus aureus [2]) of 1 µg/mL (≈ 0.977 µM) and an MIC (Staphylococcus aureus [3]) of 32 µg/mL (≈ 31.3 µM). For the same molecule, the MIC (Staphylococcus aureus [4]) was 32 µg/mL (≈ 31.3 µM) and the MIC [5] was 16 µg/mL (≈ 15.6 µM).
`CCCCC[C@H]1CCCCCCCCCC(=O)O[C@H]2[C@H](O)[C@@H](CO)O[C@@H](O[C@H]3[C@H](O1)O[C@H](C)[C@H](O)[C@@H]3O)[C@@H]2O[C@@H]1O[C@@H](C)[C@H](OC(=O)C(C)C)[C@@H](O[C@@H]2O[C@@H](C)[C@H](O)[C@@H](O)[C@H]2O)[C@H]1OC(=O)[C@@H](C)CC` [TRICOLORIN B] showed an MIC (Staphylococcus aureus [1]) of 32 µg/mL (≈ 31.7 µM), an MIC (Staphylococcus aureus [2]) of 1 µg/mL (≈ 0.991 µM) and an MIC (Staphylococcus aureus [3]) of 16 µg/mL (≈ 15.9 µM). For the same molecule, the MIC (Staphylococcus aureus [4]) was 16 µg/mL (≈ 15.9 µM) and the MIC [5] was 16 µg/mL (≈ 15.9 µM).
